An excerpt weighted towards active compounds, which were near 1.3% of everything screened.
HKDC1 inh = inhibitors of human hexokinase HKDC1 | hit rate 0.16% among 340,000 | Q2TB90 | inhibition, % at 20 µM | recombinant HKDC1, G6PDH/diaphorase resazurin coupled fluorescence | AID 493160;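 active = inhibition above about 35% when tested at 20 µM, limit read from the data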;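 note: plate controls were DMSO wells with enzyme for no effect and DMSO wells lacking enzyme for full effect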
Target sequence (Q2TB90 whole entry, looked up): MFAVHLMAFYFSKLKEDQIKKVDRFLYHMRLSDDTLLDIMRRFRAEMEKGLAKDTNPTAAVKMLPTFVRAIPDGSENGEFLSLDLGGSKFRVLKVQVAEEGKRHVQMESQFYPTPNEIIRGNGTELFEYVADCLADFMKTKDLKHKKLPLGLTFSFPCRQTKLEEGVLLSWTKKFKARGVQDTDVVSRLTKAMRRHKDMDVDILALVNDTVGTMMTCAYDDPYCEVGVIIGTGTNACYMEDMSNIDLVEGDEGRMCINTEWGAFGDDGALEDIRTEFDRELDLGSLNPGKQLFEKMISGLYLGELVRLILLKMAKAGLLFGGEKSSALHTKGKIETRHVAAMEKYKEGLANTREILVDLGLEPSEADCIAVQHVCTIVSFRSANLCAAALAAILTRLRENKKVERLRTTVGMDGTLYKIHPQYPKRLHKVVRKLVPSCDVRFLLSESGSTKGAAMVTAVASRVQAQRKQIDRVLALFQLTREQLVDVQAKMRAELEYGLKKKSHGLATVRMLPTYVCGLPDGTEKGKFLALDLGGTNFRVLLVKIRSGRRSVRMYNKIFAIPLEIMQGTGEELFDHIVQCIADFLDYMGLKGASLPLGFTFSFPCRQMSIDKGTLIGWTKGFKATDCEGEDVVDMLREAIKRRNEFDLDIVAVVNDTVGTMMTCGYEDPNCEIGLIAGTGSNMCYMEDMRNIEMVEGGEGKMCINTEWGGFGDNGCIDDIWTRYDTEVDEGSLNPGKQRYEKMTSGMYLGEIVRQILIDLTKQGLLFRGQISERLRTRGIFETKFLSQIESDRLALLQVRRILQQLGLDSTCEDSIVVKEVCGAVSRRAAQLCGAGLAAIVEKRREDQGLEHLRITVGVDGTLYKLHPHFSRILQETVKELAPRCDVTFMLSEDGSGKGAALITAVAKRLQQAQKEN
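System: Recombinant HKDC1 hexokinase | Amount: HKDC1 at 5 µg/mL | Reagent: Glucose with 1 mM ATP | Doses: Single 20 µM dose | Incubation: Reaction time 90 min, room temperature, protected from light | Signal: Coupled resazurin fluorescence, excitation 525 nm, emission 613 nm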
Diaph inh CS = counter-screen for diaphorase-based assays: diaphorase inhibitors and chemical oxidizers. diaphorase resazurin-to-resorufin fluorescence, NADH, 16 min; bacterial (C. kluyveri) enzyme, not human. inhibition, % at 20 µM. hit rate 0.69% among 190,000. AID 1217;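 active = primary screen inhibition at 20 µM above a set limit, cut at about 50% in these data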;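 note: plate controls were DMSO with full reaction for no effect and wells lacking NADH for full effect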
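Benchmarks: positive control wells lacking NADH, neutral wells with DMSO only. System: bacterial diaphorase enzyme (C. kluyveri). Input: 0.14 U/mL diaphorase, enzyme working solution. Detection: resorufin fluorescence, excitation 544 nm, emission 590 nm. Times: 16-min room-temperature incubation before reading.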
G6PDH CS = inhibits Leuconostoc G6PDH, flagging false hits in G6PDH-based assays. Purified L. mesenteroides G6PDH, diaphorase/resazurin coupled fluorescence, 45 min. inhibition, % at 5 µM. hit rate 0.12% among 200,000. AID 1020; in the data active = inhibition above about 50%
Diaph act CS = diaphorase activation or chemical reduction counter-screen. AID 1229. Diaphorase/resazurin coupled assay, resorufin fluorescence, 16 min; active compounds read high; 1 = vehicle wells, 0 = NADH-free wells. hit rate 0.005% among 190,000. activation factor at 20 µM;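 active = diaphorase activity raised at least twofold by the compound at 20 µM; inactive = activation factor below 2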
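Assay system: Purified diaphorase enzyme from Clostridium kluyveri | Amount: Enzyme 0.07 U/mL final | Dosing: Compound 20 µM once, DMSO 1% | Timing: 16 min reaction at room temperature | Detection: Fluorescence, excitation 544 nm and emission 590 nm | Evaluation: Higher resorufin formation from activation or reduction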
PfG6PD inh = PfG6PD (Plasmodium falciparum) enzyme inhibition. PfGluPho enzyme, NADPH resazurin-diaphorase fluorescence. inhibition, % at 20 µM. hit rate 0.78% among 350,000;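 active = inhibition reaching at least a set limit at 20 µM in the primary screen, cut at about 59% in these data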;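 note: 0% = DMSO wells with substrate and 100% = DMSO wells lacking glucose-6-phosphate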
The depositor's hits bear a star; . = not tested or not shown.

SMILES | HKDC1 inh | Diaph inh CS | G6PDH CS | Diaph act CS | PfG6PD inh
CC(=O)c1ccc(NC(=O)c2ccc3nc(-c4ccco4)c(-c4ccco4)nc3c2)cc1 | 41* | 55* | 22 | 0.5 | 78*
CC1CC(C)(C)Nc2ccc(N=O)cc21 (centres undefined) | 3 | 26 | 12 | 0.7 | 4
COC(=O)CN(c1cc(C(F)(F)F)ccc1Cl)S(C)(=O)=O | -1 | 14 | -3 | 0.9 | -8
CNC(=O)CNC(=O)Nc1ccc(Cl)c(Cl)c1 | -3 | 67* | 7 | 0.3 | 6
S=c1[nH]ncn2c1cc1oc3ccccc3c12 | -3 | 51* | 6 | 0.5 | 17
COc1ccc(CNc2nc3c(c(=O)[nH]c(=O)n3C)n2CCCc2ccccc2)cc1 | 4 | 12 | -2 | 0.9 | -15
C[C@@H]1CN(S(=O)(=O)c2ccc3c(c2)OCCO3)CCN1S(=O)(=O)c1c(F)cccc1F | 1 | . | . | . | -2
Cc1cc(C)c(C(N)=O)c(Nc2cccc3ccccc23)n1 | -3 | 91* | 4 | 0.1 | 4
CS(=O)(=O)N(CC(=O)NCc1cccnc1)Cc1ccc(Cl)cc1 | -12 | 3 | -8 | 1 | 7
N#C/C(=C\c1ccc(-c2ccc(C(=O)O)cc2)o1)c1nc2ccccc2[nH]1 | 7 | 65* | 11 | 0.4 | -9
CCOc1cc2c(C#N)c(N(CC)CC)nc(N)c2c(N)n1 | 19 | . | . | . | 30
O=C(O)c1c2c(nc3ccccc13)/C(=C/c1ccc(O)cc1)CC2 | 4 | 69* | 1 | 0.3 | 23
O=C(CCC(=O)NNC(=O)c1ccc(Cl)cc1Cl)NCc1ccccc1 | -4 | . | . | . | -1
N#Cc1c(-c2ccccc2)[nH]c(=S)[nH]c1=O | 5 | 51* | 3 | 0.5 | -18
COc1cc2nc(=S)n3[nH]c(CCn4nc(C)cc4C)nc3c2cc1OC | 19 | 92* | 17 | 0.1 | 53
CC(=C/c1ccccc1)/C=N/n1c(-c2ccncc2)n[nH]c1=S | -3 | 66* | 9 | 0.3 | 10
COc1ccc(-c2cn3ccccc3n2)cc1OC | -2 | 14 | -5 | 0.9 | 5
CCc1ccc(N(C)S(=O)(=O)c2ccc3[nH]cc(C(=O)NCCN4CCOCC4)c(=O)c3c2)cc1 | -5 | 8 | 10 | 0.9 | -10
O=C1CCCc2c1sc1nc3n(c(=O)c21)CCCCC3 | 1 | 6 | 11 | 0.9 | 5
Cc1cc(C)n(-c2ccc(C(=O)N3CCN(S(=O)(=O)c4ccc(Br)cc4Cl)CC3)cc2)n1 | . | . | . | . | 1
CCOC(=O)CSc1nc2c(sc(=S)n2-c2ccccc2OC)c(=O)n1-c1ccccc1OC | 2 | . | . | . | 55
Cc1oc(-c2ccc(Cl)cc2)[n+]([O-])c1C | 2 | 13 | 1 | 0.9 | -9
Oc1ccc(/C=N/Nc2cc(N3CCOCC3)nc(N3CCOCC3)n2)cc1O | 9 | 64* | 37 | 0.4 | 7
COc1ccc(-c2noc(CSc3nc(-c4ccccc4)cc(=O)[nH]3)n2)cc1OC | -2 | 67* | 14 | 0.3 | -17
Cc1cc(C)n(-c2ccc(N3CCOCC3)nn2)n1 | -10 | 9 | 30 | 0.9 | -22
SMILES | HKDC1 inh | Diaph inh CS | G6PDH CS | Diaph act CS | PfG6PD inh
CN(C)CC1CC/C(=C\c2ccc(O)cc2)C1=O (centres undefined) | 7 | . | . | . | 61*
Oc1ccc(-c2cn3c(n2)SCC3)cc1 | -10 | 4 | 0 | 1 | -12
CCCn1cc(CN2CCN(Cc3ccc(C)o3)C(CCO)C2)c(C)n1 (centres undefined) | 8 | 4 | 20 | 1 | 5
COc1cccc(C(O)CC(N)=O)c1 (centres undefined) | -7 | 6 | 2 | 0.9 | -9
CC(C)c1ccc(/C=N/NC(=O)CC(=O)NCc2ccccc2)cc1 | -3 | -6 | 1 | 1.1 | -5
Cc1nc2ccc(NC(=S)NCCCO)cc2nc1C | 10 | 25 | 56* | 0.7 | 15
O=S(=O)(Cc1cc(Oc2ccccc2)nc(-c2ccccc2)n1)c1ccccc1 | 2 | -1 | 0 | 1 | -2
Oc1ccc(-c2nc(-c3ccc(O)c(O)c3)cs2)cc1 | -1 | 63* | 25 | 0.4 | 37
N#Cc1c(-c2cccc(Cl)c2)[nH]c(=S)[nH]c1=O | 0 | . | . | . | -14
Cc1ccc(-c2csc3nc[nH]c(=S)c23)cc1 | 2 | 70* | 9 | 0.3 | 11
CCC(C)N1CCN(C(=O)c2cccs2)CC1 (centres undefined) | -10 | . | . | . | -2
NC(=O)COC(=O)c1ccc2c(c1)S(=O)(=O)N=C1CCCCCN12 | -9 | 16 | -4 | 0.8 | 4
O=c1c(O[C@@H]2O[C@H](CO)[C@@H](O)[C@H](O)[C@H]2O)c(-c2ccc(O)c(O)c2)oc2cc(O)cc(O)c12 | . | 77* | 34 | 0.2 | .
Nc1c(C(=O)NC2CCCC2)c2nc3ccccc3nc2n1N | 8 | 50* | 2 | 0.5 | 39
COc1ccc(-n2c(NC(=O)c3ccc(Br)o3)c(C#N)c3nc4ccccc4nc32)cc1 | . | 63* | 13 | 0.4 | .
Cc1ccc(C)c(NC(=O)N2CCc3ccccc3C2)c1 | 0 | . | . | . | 9
CCOc1ccccc1N1CCN(Cc2cccc(OC)c2O)CC1 | 14 | 10 | -3 | 0.9 | -2
Cc1ccc(-n2c(O)c(C=Nc3ccccc3-c3n[nH]c(=S)[nH]c3=O)c3ccccc3c2=O)c(C)c1 | 0 | 72* | -1 | 0.3 | 35
COc1cc(-c2csc(CCn3nc(C)cc3C)n2)cc(OC)c1OC | -8 | 2 | 2 | 1 | 0
CC(C)c1ccc(-c2nc(N3CCCCC3)[nH]c(=O)c2C#N)cc1 | -2 | 13 | 9 | 0.9 | -30
Cc1cc(C)c(Nc2cc(S(=O)(=O)O)c(N)c3c2C(=O)c2ccccc2C3=O)c(C)c1 | 13 | 80* | -18 | 0.2 | -4
Cc1ccc(C2=NN(C(=O)CSc3nccn3C)C(c3ccco3)C2)cc1 (centres undefined) | 0 | . | . | . | 5
CCCCn1c(N)c(C(=S)NC(=O)CC(C)C)c(=O)n(C)c1=O | -1 | 59* | -8 | 0.4 | -16
CNC(=S)NNC(=O)c1ccc2c(c1)OCO2 | 0 | 3 | 1 | 1 | -1
Cc1c(NC(=O)c2c(NC(=O)CNC3CC3)sc3c2CCCC3)c(=O)n(-c2ccccc2)n1C | 9 | 21 | -9 | 0.8 | -1
SMILES | HKDC1 inh | Diaph inh CS | G6PDH CS | Diaph act CS | PfG6PD inh
O=C(O)c1cccc(NC(=S)N/N=C/c2ccccc2OCc2cccc(Br)c2)c1 | 7 | 57* | -6 | 0.4 | -28
COC(=O)c1ccc(N2NC(=O)/C(=C/c3ccc(-c4ccc(Cl)c(C(=O)O)c4)o3)C2=O)cc1 | 12 | 74* | 0 | 0.3 | -7
O=[N+]([O-])c1cc2c(cc1/C=N/n1c(-c3ccccc3)n[nH]c1=S)OCO2 | 6 | 55* | -3 | 0.4 | 38
O=C(O)c1cccc(N2C(=O)/C(=C/c3ccc(SCc4ccc(Cl)cc4)o3)SC2=S)c1 | 14 | 62* | 21 | 0.4 | 1
O=C(Nc1cccc(N=Cc2cc(Br)cc(Br)c2O)c1)c1ccco1 | 18 | 55* | 39 | 0.4 | 32
O=C(Nc1ccc(N2CCN(C(=O)c3ccccc3)CC2)c(Cl)c1)c1ccc(Br)o1 | 7 | 25 | -4 | 0.7 | 34
CC(=O)c1c(NCCc2ccccc2)nc(=S)n(-c2ccccc2)c1C | -4 | 88* | 2 | 0.1 | -22

Screening data: PubChem BioAssay, Sanford-Burnham Center for Chemical Genomics
